MITF act = activators of MITF-driven TRPM1 promoter activity in SK-MEL-5 cells. actives 0.75% (n = 300,000). SK-MEL-5 TRPM1-promoter luciferase, 24 h; % of positive control, neutral wells = 0. activation, % at 12.5 µM. AID 588334;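 active = mean activation of at least 80% with every replicate also reaching 80%; inconclusive = mean reaches 80% but some replicate falls short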;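 also: 0% = neutral control wells and 100% = parthenolide positive control wells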
esBAF inh = inhibitors of esBAF chromatin remodeling in mouse ES cells | actives 2% (n = 350,000) | Bmi1-luciferase knock-in reporter, 24 h; 100% = twice the neutral-well signal | reporter increase, % at 12.5 µM; in the data active = activation above about 40%; inconclusive = no clear call, values can overlap the other calls;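 also: 0% = median of the plate's neutral control wells and 100% = double that signal; a rise in the Bmi1 reporter signal indicates esBAF inhibition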
Wnt act = activates Wnt/beta-catenin signaling in a reporter cell assay; activator, plate reader; actives 1.2% (n = 300,000); activation, % at 9.35 µM; in the data active = activation above about 30%, passing the limit was not always enough; inconclusive = no clear call, values can overlap the other calls;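 also: 0% = neutral control wells and 100% = positive control wells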
ERAP1 inh = inhibitors of human ERAP1 aminopeptidase; recombinant ERAP1, Leu-AMC fluorescence, 60 min; inhibition, % at 10.7 µM; actives 0.15% (n = 340,000); AID 652197;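 active = mean replicate inhibition of at least 30%, or all replicates individually reaching that 30% level; inactive = mean below 30% and not every replicate reaching it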;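 also: 0% = neutral control wells and 100% = L-leucinethiol positive control wells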
Target sequence (Q9NZ08 whole entry, looked up): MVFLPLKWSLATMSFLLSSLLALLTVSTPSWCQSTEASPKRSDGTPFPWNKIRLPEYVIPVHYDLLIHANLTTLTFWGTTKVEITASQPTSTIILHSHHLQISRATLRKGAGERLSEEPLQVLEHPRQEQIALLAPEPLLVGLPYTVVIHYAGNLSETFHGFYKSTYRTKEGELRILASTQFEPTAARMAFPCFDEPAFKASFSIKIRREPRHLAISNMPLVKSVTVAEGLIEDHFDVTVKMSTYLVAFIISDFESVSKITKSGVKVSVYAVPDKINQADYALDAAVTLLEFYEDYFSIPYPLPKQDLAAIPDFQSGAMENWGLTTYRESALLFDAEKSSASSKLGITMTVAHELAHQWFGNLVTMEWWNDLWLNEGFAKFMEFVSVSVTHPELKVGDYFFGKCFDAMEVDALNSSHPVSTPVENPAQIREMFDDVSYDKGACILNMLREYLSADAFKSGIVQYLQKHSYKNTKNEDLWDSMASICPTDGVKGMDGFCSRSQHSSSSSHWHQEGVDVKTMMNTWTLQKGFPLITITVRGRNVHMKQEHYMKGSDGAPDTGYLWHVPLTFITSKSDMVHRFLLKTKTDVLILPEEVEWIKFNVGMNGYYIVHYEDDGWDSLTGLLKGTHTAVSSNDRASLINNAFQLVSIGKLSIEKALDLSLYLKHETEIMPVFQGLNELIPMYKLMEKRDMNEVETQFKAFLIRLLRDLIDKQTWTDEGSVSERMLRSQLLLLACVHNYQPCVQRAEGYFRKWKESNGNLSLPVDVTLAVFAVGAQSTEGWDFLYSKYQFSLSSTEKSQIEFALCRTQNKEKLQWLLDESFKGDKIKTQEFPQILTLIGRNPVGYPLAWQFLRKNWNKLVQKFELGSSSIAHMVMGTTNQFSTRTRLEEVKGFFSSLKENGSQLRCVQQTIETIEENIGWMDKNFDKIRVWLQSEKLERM
Cneo AK release = Cryptococcus neoformans lysis via adenylate kinase release | C. neoformans lysis, adenylate kinase release luminescence, 4 h; normalised: neutral wells 0, clomiphene wells 100 | lysis activity, % at 15 µM | actives 0.2% (n = 360,000);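 active = mean lysis activity across replicates of at least 80%, whatever share of replicates individually reach that level; inactive = mean lysis activity below 80%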
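Schedule: static 4 h at 37 °C with compound, 1 h detection; system: C. neoformans cells; benchmarks: Clomiphene as positive control; buffer or medium: fresh YPD medium; measure: luminescence rise reflecting yeast cell lysis; measured by: luminescent adenylate kinase detection reagent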
Env fusion inh = blocks HIV Env-driven cell-cell fusion | HeLa-JRFL Env/CEM21 cell fusion, luciferase | inhibition, % at 12.3 µM | actives 1.1% (n = 360,000) | AID 651610;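 active = mean replicate inhibition score of at least 50 and every replicate individually at or above 50; inconclusive = only one of the two criteria met; inactive = mean below 50 and not all replicates reaching 50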;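 also: 0% = plate neutral controls and 100% = maraviroc near 300 nM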
An asterisk follows results filed as active; i = inactive; ? = inconclusive; / = no result given; [ ] = dose if it differs, or a comment. Only some compounds are listed: those with a hit (about 3.5% of all), similar ones and a draw of the others.

SMILES | MITF act | esBAF inh | Wnt act | ERAP1 inh | Cneo AK release | Env fusion inh
O=C(c1ccc(-c2ccccc2)cc1)c1ccccc1C(=O)N1CCOCC1 | 8 | 13 | / | / | -4 | -7
C[C@H](CO)N1C[C@H](C)[C@H](CN(C)S(=O)(=O)c2cccs2)Oc2ccc(NC(=O)Nc3cccc4ccccc34)cc2CC1=O | / | 8 | / | / | -1 | 75*[16.7 µM]
CC(C)NC(=O)N(C)C[C@@H]1Oc2ccc(NC(=O)C3CCCCC3)cc2C(=O)N([C@@H](C)CO)C[C@H]1C | / | 2 | / | 2 | -7 | -8[16.7 µM]
COc1cc(C(=O)O[C@H]2C/C(C)=C/CC[C@]3(C)O[C@@H]3C(O)C2C(C)C)cc(OC)c1OC (stereo partly specified) | -4 | -1 | 0 | 7 | 0 | 3
COc1ccc(C(=O)Nc2ccccc2C(=O)Nc2ccccc2)cc1 | / | 46* | 26 | -2 | -2 | -100
N#Cc1c(NC(=O)c2ccccc2)sc2c1CCC2 | 44 | / | / | / | -6 | i
CCCCn1c(SCC(=O)N2CCCCC2)nc2cc(S(N)(=O)=O)ccc21 | -14 | -3 | / | / | 6 | -36
Cc1ccc(NC(=O)CCNC(=O)c2ccc(Br)cc2)nc1 | 13 | 19 | -3 | -1 | -4 | 13
C[C@@H]1CN([C@H](C)CO)C(=O)c2cc(-c3ccccc3)cnc2O[C@H]1CN(C)C | / | -10 | / | 0 | -6 | -16[16.7 µM]
Cc1noc(C)c1NC(=O)N(C)C[C@H]1Oc2ccc(NS(C)(=O)=O)cc2C(=O)N([C@@H](C)CO)C[C@H]1C | / | 1 | / | -2 | 0 | /
COc1ccc(NC(=O)Nc2ccc3c(c2)C(=O)N([C@H](C)CO)C[C@H](C)[C@H](CN(C)C(=O)c2ccccc2)OCCCC[C@H](C)O3)cc1 | / | -4 | / | 0 | 41 | 61*[16.7 µM]
Cc1ccc(C(C(=O)NC2CCCCC2)N(Cc2ccccc2)C(=O)Cc2c[nH]c3ccccc23)o1 (stereo unspecified) | 1 | / | / | / | 0 | 31
C[C@H](CO)N1C[C@H](C)[C@H](CN(C)C(=O)CN(C)C)Oc2cc(C#C[C@@H](C)O)ccc2S1(=O)=O | / | -3 | / | 1 | 16 | -3[16.7 µM]
COc1ccc2nc(SCc3ccccc3C)nc(C)c2c1 | 69 | / | ? | 3 | / | -10
CC1CCCN(C(=O)c2ccc(-c3ccccc3Cl)o2)C1 (stereo unspecified) | 140* | 77* | 34* | 0 | -3 | -115
COc1ccc(S(=O)(=O)N(C)C[C@@H]2Oc3c(NC(=O)c4cnccn4)cccc3C(=O)N([C@H](C)CO)C[C@H]2C)cc1 | / | -3 | / | 2 | -1 | /
C[C@H](CO)N1C[C@H](C)[C@H](CN(C)Cc2ccc(C(F)(F)F)cc2)Oc2c(NC(=O)Nc3cccc4ccccc34)cccc2C1=O | / | 9 | / | -1 | 4 | /
CCc1ccc(CN(C(=O)c2cc3ccccc3oc2=O)C2CCS(=O)(=O)C2)cc1 (stereo unspecified) | / | 86* | / | / | -3 | -178
CCOc1ccc(/C=N/NC(=O)CC(=O)NCc2ccccc2)cc1 | 2 | / | -2 | -7 | / | -5
Cc1ccc2nc(NCCc3ccc(Cl)cc3)c3nncn3c2c1 | 13 | -4 | -1 | -1 | 4 | -8
O=C1C(C=Nc2ccccc2O)=C(O)c2ccccc21 | 16 | -78 | 36* | -1 | -4 | /
Cc1cc(=O)oc2cc(NC(=O)c3cccc(S(=O)(=O)N(C)C)c3)ccc12 | 139* | 40 | 28 | -4 | 5 | 7
CCC(C)(C)n1nnnc1C(c1ccc2ncccc2c1)N1CCCCCC1 (stereo unspecified) | 0 | -7 | -4 | / | 3 | 29*
CC1CN(c2ccccc2)CCN1C(=O)c1cc(COc2c(F)cccc2F)on1 (stereo unspecified) | 10 | 2 | -1 | 0 | -2 | 9
CCCCCCCCCCCCCCCCn1cc[n+](C)c1 | -68 | / | -8 | 79* | / | 128*
SMILES | MITF act | esBAF inh | Wnt act | ERAP1 inh | Cneo AK release | Env fusion inh
O=C1C(C=Nc2ccccc2)=C(O)c2ccccc21 | 29 | 56* | 12 | / | -2 | -212
O=C1/C(=C/c2cccc([N+](=O)[O-])c2)CSc2ccc(Cl)cc21 | 18 | 4 | 0 | / | / | 61*
CCN1C(=O)[C@H]2[C@H]3CN=C(SCc4ccc(Cl)cc4)N3[C@@](C)(C(=O)OC)[C@H]2C1=O | 0 | 3 | -2 | -2 | 0 | 34
O=c1[nH]c(/C=C/c2ccccn2)nc2ccccc12 | 50 | 44* | 17 | -1 | -1 | -22
Cc1ccc(/C=C/C(=O)Nc2cc(C)on2)cc1 | 75 | 25 | 35* | / | 0 | -123
Cn1c(=N)n(CC(=O)C(C)(C)C)c2ccccc21 | 29 | 51* | -2 | / | 4 | /
Cc1ccc(-c2nnc(-c3ccccc3)o2)cc1Br | 34 | / | 35* | 7 | -4 | -161
COC(=O)Cn1cnc2c(Cl)nc(F)nc21 | -22 | 4 | -1 | / | -3 | 89*
CCCCC12CN3CCN(CC(C3)/C1=N\NC(=O)c1ccccc1N)C2 | 4 | / | 35* | / | -1 | 33
Fc1ccc(CSc2nc3ccccc3[nH]2)cc1 | 104* | 33 | / | / | -10 | /
O=[N+]([O-])c1ccc(-c2cn(-c3ccccc3F)c(=S)[nH]2)cc1 | 24 | / | 2 | -1 | / | -2
CN(C(=O)CSc1nc2ccccc2o1)C1CCCCC1 | ? | 23 | 57* | -3 | / | -68
CCCC(=O)Nc1ccc2c(c1)C(=O)N(C)[C@H]1CC[C@H](CC(=O)Nc3ccc(F)cc3)O[C@@H]1CO2 | / | 2 | / | / | -3 | 8[16.7 µM]
N=c1oc2ccc(Cl)cc2cc1C(=O)Nc1ccc(F)cc1 | 36 | 7 | 36* | -1 | 1 | -21
COC(=O)[C@]12C[C@H](CC(=O)NCc3ccc(OC)c(OC)c3)C(=O)N(Cc3ccccc3)C1=C[C@H](C(C)(C)C)O[C@@H]2C | / | / | -5 | 4 | / | 88*
CCn1c(=NC(=O)CS(=O)(=O)c2ccc(C)cc2)sc2cccc(OC)c21 | 2 | / | -9 | 0 | 0 | 75*
O=C(CSc1nnc(-c2ccco2)n1Cc1ccccc1)c1ccccc1 | 91* | 44* | / | / | 0 | /
COc1cc(C2Nc3cc(Cl)c(S(N)(=O)=O)cc3S(=O)(=O)N2)cc(OC)c1OC (stereo unspecified) | -8 | -1 | / | / | / | /
COc1ccccc1NC(=O)N[C@@H]1CC[C@@H](CCn2cc(-c3cccnc3)nn2)O[C@@H]1CO | / | -10 | / | 0 | 1 | 5[16.7 µM]
Nc1cc(Cl)ccc1C(=O)OCC(=O)N1CCCCCC1 | 73 | 53* | 9 | 1 | -1 | -28
